DAGLB inhibitor: DAGLB lipase inhibitors, primary screen, biochemical, fluorescence, HTS; 340,000 tested, 0.059% active; HEK293T DAGLB membrane lysate, EnzChek fluorogenic substrate; AID 504411, 2011; inhibition, % at 5.17 µM; in the data active = inhibition above about 34%;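 note: 0% = enzyme with vehicle and 100% = wells lacking enzyme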
ANO1 activ: TMEM16A chloride channel activators or potentiators, primary screen, cell-based, HTS | Anoctamin-1 (Mus musculus), Q8BHY3 | HEK293 TMEM16A/YFP-H148Q/I152L, iodide quench fluorescence; hits give low values | B-score at 10 µM | 340,000 tested, 0.3% active;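 active = fluorescence-ratio B-score plate-corrected deviation score at least 3 library SD below zero, with starting fluorescence score within 5 deviations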;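 note: channel opened by trigger with iodide after compound preincubation; score built on the fluorescence ratio of max minus min over baseline; more negative score means more quench and so TMEM16A activation or potentiation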
Target sequence (Q8BHY3 whole entry, looked up): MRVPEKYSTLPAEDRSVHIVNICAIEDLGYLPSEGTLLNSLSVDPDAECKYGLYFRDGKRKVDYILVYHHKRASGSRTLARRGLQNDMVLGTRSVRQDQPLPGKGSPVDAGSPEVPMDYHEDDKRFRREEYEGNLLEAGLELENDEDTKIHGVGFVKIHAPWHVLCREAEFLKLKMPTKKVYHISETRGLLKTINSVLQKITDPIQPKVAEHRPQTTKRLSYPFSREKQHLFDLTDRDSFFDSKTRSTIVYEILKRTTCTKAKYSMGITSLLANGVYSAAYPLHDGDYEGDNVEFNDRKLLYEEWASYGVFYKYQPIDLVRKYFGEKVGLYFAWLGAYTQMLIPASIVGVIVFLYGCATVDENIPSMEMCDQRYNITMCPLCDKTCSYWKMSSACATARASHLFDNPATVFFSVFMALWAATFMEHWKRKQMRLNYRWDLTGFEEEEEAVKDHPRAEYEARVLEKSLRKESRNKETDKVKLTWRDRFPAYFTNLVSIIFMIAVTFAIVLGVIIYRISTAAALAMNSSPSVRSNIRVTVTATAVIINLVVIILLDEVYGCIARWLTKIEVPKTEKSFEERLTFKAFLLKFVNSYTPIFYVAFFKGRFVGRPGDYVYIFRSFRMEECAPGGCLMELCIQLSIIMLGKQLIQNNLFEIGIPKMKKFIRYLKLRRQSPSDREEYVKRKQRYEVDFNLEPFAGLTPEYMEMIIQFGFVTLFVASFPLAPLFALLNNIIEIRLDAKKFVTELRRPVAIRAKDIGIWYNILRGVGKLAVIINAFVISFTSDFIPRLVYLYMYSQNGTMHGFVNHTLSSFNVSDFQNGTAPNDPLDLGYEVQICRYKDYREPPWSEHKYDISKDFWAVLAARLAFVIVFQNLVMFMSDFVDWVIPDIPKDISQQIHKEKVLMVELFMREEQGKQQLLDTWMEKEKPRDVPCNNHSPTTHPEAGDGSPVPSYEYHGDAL
MT1-MMP act inh: blockers of MT1-MMP proenzyme processing, primary screen, HT1080 RFP-PRO-GFP cells, GFP/RFP fluorescence; Matrix metalloproteinase-14 (Homo sapiens), P50281; GFP/RFP ratio fluorescence, overnight; percent of plate control window, DMSO zero; GFP/RFP ratio change, % at 20 µM; 360,000 tested, 0.061% active; AID 651647, 2012;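 active = GFP/RFP ratio change of at least 30% with cell ATP level not reduced by more than half and red fluorescence within 50% of control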
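Assay system: RFP-PRO-GFP reporter HT1080 cells; read-out basis: GFP/RFP fluorescence ratio; benchmarks: DMSO wells and RFP-L50D-GFP cells; doses: 20 µM single dose, 1% DMSO; schedule: overnight cell settling, then overnight compound exposure, 37 °C, 5% CO2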
TMEM16A inh: TMEM16A chloride channel inhibitors, primary screen, cell-based, HTS; Anoctamin-1 (Mus musculus), Q8BHY3; HEK293 TMEM16A/YFP iodide influx fluorescence, ionomycin; normalized B-score (activity score, 25-100; higher = stronger inhibition) at 10 µM; 310,000 tested, 1.2% active; AID 588511, 2011;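 active = ratio plate-corrected score three or more library SD toward inhibition, starting fluorescence score within five deviations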;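 note: score derived from kinetic fluorescence span divided by baseline fluorescence per well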
* hit, by the source's call. Only some compounds are listed: those with a hit (about 1.3% of all), similar ones and a draw of the others.

What do the screens show for `CCc1ccc(NC(=S)NC(=O)c2c(-c3ccccc3Cl)noc2C)cc1`?
DAGLB inhibitor: -16; ANO1 activ: inactive; MT1-MMP act inh: -5; TMEM16A inh: inactive

How did CC1(C(=O)NCCCN2CCCC2=O)CCN1CCc1ccccc1 (stereo not given) do in these assays?
MT1-MMP act inh: -2

How did CC(=O)Nc1cccc(-c2csc(Nc3cc(C)ccn3)n2)c1 do in these assays?
DAGLB inhibitor: 1; ANO1 activ: inactive; MT1-MMP act inh: 3; TMEM16A inh: 25*

How did CCc1cc2c(COC(=O)c3cccc(S(C)(=O)=O)c3)cc(=O)oc2cc1O do in these assays?
DAGLB inhibitor: 2; ANO1 activ: inactive; MT1-MMP act inh: -5; TMEM16A inh: inactive

What do the screens show for `O=C(CCCCCN1C(=O)c2ccccc2C1=O)Nc1ccc(S(=O)(=O)N2CCCCC2)cc1`?
DAGLB inhibitor: -4; ANO1 activ: inactive; MT1-MMP act inh: 8; TMEM16A inh: inactive

Results for O=C(C1=C[C@@H](c2ccccc2)C[C@@H](OCCCCO)O1)N1CCOCC1 ?
DAGLB inhibitor: -2; ANO1 activ: inactive; MT1-MMP act inh: 0; TMEM16A inh: 100*

How did Cc1ccc(N/N=C(\C#N)C(N)=S)cc1C do in these assays?
DAGLB inhibitor: 5; ANO1 activ: inactive; MT1-MMP act inh: -5; TMEM16A inh: 100*

Results for Cc1ccc(S(=O)(=O)N(C)CC(=O)O/N=C(\N)c2cccc(Br)c2)cc1 ?
DAGLB inhibitor: -12; ANO1 activ: -14*; MT1-MMP act inh: 4; TMEM16A inh: inactive

How did Cn1c(Sc2ccc(Cl)cc2)c(C=O)c2ccccc21 do in these assays?
DAGLB inhibitor: -7; ANO1 activ: inactive; MT1-MMP act inh: -21; TMEM16A inh: inactive

Results for O=C(CCCCCN1C(=O)[C@@H]2Cc3ccccc3CN2C1=O)Nc1cccc(F)c1 ?
DAGLB inhibitor: -2; ANO1 activ: inactive; MT1-MMP act inh: -1; TMEM16A inh: 25*

What do the screens show for `CSCCC(NC(=O)c1ccco1)C(=O)NCC1CCCO1` (stereo not given)?
DAGLB inhibitor: -2; ANO1 activ: inactive; MT1-MMP act inh: -5

What do the screens show for `N/C(=N\OC(=O)COc1ccc2ccccc2c1Br)c1cccnc1`?
TMEM16A inh: 25*

Results for CC(=O)OCC1O[C@@H](O[C@@H]2C[C@H]3C(C)(C)[C@H](OC(C)=O)CC[C@]3(C)[C@H]3CC[C@]45C[C@]4(CC[C@H]5[C@@H](C)C[C@@H](O)[C@H](O)C(C)(C)O)[C@@]32C)[C@H](O)[C@@H](O)[C@@H]1O (stereo not given in full) ?
TMEM16A inh: 100*

What do the screens show for `OC1(c2cccc(C(F)(F)F)c2)CCN(c2ncnc3c2[nH]c2ccccc23)CC1`?
DAGLB inhibitor: 0; ANO1 activ: inactive; MT1-MMP act inh: 24; TMEM16A inh: 100*

What do the screens show for `OCc1cn(-c2ccccc2)nc1-c1ccc(-c2nn(-c3ccccc3)cc2CO)cc1`?
DAGLB inhibitor: -8; ANO1 activ: inactive; MT1-MMP act inh: -5; TMEM16A inh: inactive

How did COc1cccc(-c2coc3c(C)c4oc(=O)c(CC(=O)O)c(C)c4cc23)c1 do in these assays?
DAGLB inhibitor: 2; ANO1 activ: inactive; MT1-MMP act inh: 4; TMEM16A inh: inactive

What do the screens show for `C/C(=N\NC(=S)NCc1ccccc1)c1ccc2c(c1)OCCO2`?
DAGLB inhibitor: -4; ANO1 activ: inactive; MT1-MMP act inh: 3; TMEM16A inh: 25*

Results for Cc1[nH]n(-c2ccc(Cl)cc2)c(=O)c1/C=N/c1nnc(-c2ccccc2)s1 ?
DAGLB inhibitor: 8; ANO1 activ: inactive; MT1-MMP act inh: 6; TMEM16A inh: 25*

How did COc1ccc(N2CCN(C(=O)CSc3nnc4n3C(C)(C)Cc3ccccc3-4)CC2)cc1 do in these assays?
DAGLB inhibitor: 1; ANO1 activ: inactive; MT1-MMP act inh: -2; TMEM16A inh: 25*

How did Cc1nn(-c2ccccc2)c(Cl)c1/C=C1\SC(=S)NC1=O do in these assays?
DAGLB inhibitor: 17; ANO1 activ: inactive; MT1-MMP act inh: -9; TMEM16A inh: 100*

Results for COc1ccc(N2CCN(C(=O)C(=O)c3cn(CC(=O)N4CCCC4)c4ccccc34)CC2)cc1 ?
DAGLB inhibitor: 0; MT1-MMP act inh: 1

What do the screens show for `CCc1ccc(OCC(=O)NNCC(=O)Nc2ccc(OC)cc2)cc1`?
DAGLB inhibitor: 1; ANO1 activ: inactive; MT1-MMP act inh: 2

How did CCOC(=O)COc1cc2c(C(=O)OCC)c(C)oc2cc1Br do in these assays?
DAGLB inhibitor: -4; ANO1 activ: inactive; MT1-MMP act inh: 3; TMEM16A inh: inactive

Results for CCN(CC(=O)Nc1c(F)cccc1F)C(=O)c1ccc(S(=O)(=O)N(CC)c2ccccc2)cc1 ?
DAGLB inhibitor: 0; ANO1 activ: inactive; MT1-MMP act inh: -1

What do the screens show for `CN(Cc1nc(-c2ccc(Cl)cc2)no1)C(=O)c1ccc2c(c1)OCO2`?
DAGLB inhibitor: -9; ANO1 activ: inactive; MT1-MMP act inh: 3; TMEM16A inh: 25*

How did Cc1cccc(Sc2c(C=O)c3ccccc3n2C)c1 do in these assays?
DAGLB inhibitor: -4; ANO1 activ: inactive; MT1-MMP act inh: -9; TMEM16A inh: 25*

How did NS(=O)(=O)c1ccc(CCNC(=O)CNC(=O)COc2ccccc2)cc1 do in these assays?
DAGLB inhibitor: -5; ANO1 activ: -4.7*; MT1-MMP act inh: 2; TMEM16A inh: inactive

What do the screens show for `CCCS(=O)(=O)N1CCN(C2Cc3ccccc3C2)CC1`?
DAGLB inhibitor: -4; ANO1 activ: -13*; MT1-MMP act inh: -1; TMEM16A inh: inactive

Results for COC(=O)c1c(C)c2c(C)cc3ccccn3c-2c1C(=O)OC ?
DAGLB inhibitor: 0; ANO1 activ: inactive; MT1-MMP act inh: -27; TMEM16A inh: inactive

Results for CCOC(=O)N1CCN(C(C(=O)NC2CCCC2)C(C)C)CC1 (stereo not given) ?
MT1-MMP act inh: 3

Results for CC(C)=Cc1oc2ccc([N+](=O)[O-])cc2c1N1CCOCC1 ?
DAGLB inhibitor: -1; ANO1 activ: inactive; MT1-MMP act inh: -3; TMEM16A inh: inactive

Results for O=C(NC1CCCCC1)C(=O)c1c(-c2ccccc2)[nH]c2ccccc12 ?
DAGLB inhibitor: 0; ANO1 activ: inactive; MT1-MMP act inh: -1; TMEM16A inh: inactive

What do the screens show for `O=C(NC(C(=O)N/N=C/c1ccncc1)c1n[nH]c(=O)c2ccccc12)c1ccccc1` (stereo not given)?
DAGLB inhibitor: 15; ANO1 activ: inactive; MT1-MMP act inh: 1; TMEM16A inh: inactive

How did Cc1cnc(-c2nc3ccccc3n2C(C(=O)NC(C)(C)C)c2ccncc2)cn1 (stereo not given) do in these assays?
MT1-MMP act inh: 2
